Source: ChEMBL document CHEMBL3045217, “Factors affecting the synergy of thiabendazole, sodium bicarbonate, and heat to control postharvest green mold of citrus fruit” (J Agric Food Chem, 2008)

Experiments:
Fruit [1] = assay: Total drug residues in Citrus sinensis cvs. Salustiana (Salustiana oranges) fruit at 600 mg/L treated for 3 min at 50 degC postharvest measured after overnight incubation at 17 degC by GC analysis; format: ADME; conditions: 0.05 h
In short: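 'Salustiana' oranges were water-washed, dried, dipped, then dried overnight at 17 °C in the dark. Unextracted fruit were used for total residues. Peel from five oranges was frozen at -18 °C. 5 g homogenized peel was extracted with 10 mL ethyl acetate/hexane (1/1) plus 2 g NaCl, shaken 30 min, then 1 mL of organic layer was dried under N2, redissolved in acetone, and run by GC without cleanup. Results are on a whole-fruit basis.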

Fruit [2] = assay: Drug residues in Citrus sinensis cvs. Valencia late (Valencia oranges) at 600 mg/L treated for 1 min at 20 degC postharvest measured immediately post-drug treatment by GC analysis; format: ADME
In short: (§1)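 'Valencia' oranges were dipped 1 min in TBZ at 600 mg/L (20 °C, ±0.5, 1 or 2% wt/vol SBC), 400 mg/L (40 °C, ±SBC) or 200 mg/L (50 °C, alone), then air-dried. They were sampled at 0, 10 and 20 days at 17 °C. Peel of five fruit was frozen, and 5 g of homogenate was extracted with ethyl acetate/hexane (1/1) plus NaCl. The extract was dried under N2, taken up in acetone and analysed by GC. Results are mg/kg on a whole-fruit basis.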

Fruit surface = assay: Drug residues on Citrus sinensis cvs. Salustiana (Salustiana oranges) fruit surface at 600 mg/L treated for 1 min at 20 degC postharvest measured after overnight incubation at 17 degC by GC analysis; format: ADME
In short: (§2)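 'Salustiana' oranges were washed with water and air-dried. They were dipped 1 or 3 min in TBZ 600 mg/L at 20 or 50 °C, or 1 min in TBZ 600 mg/L plus 2% SBC at 20 °C, then dried overnight at 17 °C in the dark. Surface residue was taken by water extraction and wax residue by chloroform extraction. Inner residue was measured in fruit after both extractions. Extracts were dried under N2, taken up in acetone and analysed by GC. Values are mg/kg on a whole-fruit basis.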

Penicillium digitatum [3] = assay: (§3) Fungicidal activity against TBZ-sensitive Penicillium digitatum infected Nova mandarins assessed as postharvest green mold incidence at 600 mg/L treated for 1 min at 20 degC at 20 hr after fungal conidial inoculation measured after 5 days of storage at 20 degC in presence of 0.5% SBC (water Rvb = 100%); format: functional
In short: (§4)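 Fruit were surface-disinfected in 1 g/L hypochlorite for 30 s, rinsed, dried, then wounded twice equatorially (2 mm × 2 mm rod). Inoculation was a 1 min dip in P. digitatum conidia, 1 × 10^5 conidia/mL final. Fruit were held 20 h at 20 °C and 90% RH, dipped 1 min (SBC wt/vol), and air-dried. Storage was 20 °C, 90% RH. Decay incidence (% fruit with lesions) was scored at 5 d for mandarins and 7 d for oranges. Three replicates of 40 fruit were used; arcsin-transformed data were compared by LSD, p ≤ 0.05.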

Penicillium digitatum [4] = assay: Fungicidal activity against Penicillium digitatum infected Valenica oranges assessed as fruit weight loss at 600 mg/L treated for 1 min at 20 degC postharvest at 20 hr after fungal conidial inoculation measured after 7 days of storage at 17 degC in presence of 1% SBC (water Rvb = 3.89%); format: functional
Penicillium digitatum [5] = assay: Fungicidal activity against Penicillium digitatum infected Valenica oranges assessed as fruit weight loss at 600 mg/L treated for 1 min at 20 degC postharvest at 20 hr after fungal conidial inoculation measured after 14 days of storage at 17 degC (water Rvb = 5.62%); format: functional
Cuticular wax = assay: Drug residues in Citrus sinensis cvs. Salustiana (Salustiana oranges) cuticular wax at 600 mg/L treated for 1 min at 50 degC postharvest measured after overnight incubation at 17 degC by GC analysis; format: ADME; in short: as §2
Fruit [6] = assay: Drug residues in Citrus sinensis cvs. Valencia late (Valencia oranges) at 400 mg/L treated for 1 min at 40 degC postharvest measured immediately post-drug treatment in presence of 1% SBC by GC analysis; format: ADME; in short: as §1
Penicillium digitatum [7] = assay: Fungicidal activity against TBZ-resistant Penicillium digitatum infected Nova mandarins assessed as postharvest green mold incidence at 600 mg/L treated for 1 min at 20 degC at 20 hr after fungal conidial inoculation measured after 5 days of storage at 20 degC (water Rvb = 100%); format: functional
Penicillium digitatum [8] = assay: as §3, with “1%” for “0.5%”, “96.7%)” for “100%)”; format: functional; in short: as §4
Penicillium digitatum [9] = assay: Fungicidal activity against Penicillium digitatum infected Valenica oranges assessed as fruit weight loss at 400 mg/L treated for 1 min at 40 degC postharvest at 20 hr after fungal conidial inoculation measured after 21 days of storage at 17 degC in presence of 0.5% SBC (water Rvb = 11.43%); format: functional
Penicillium digitatum [10] = assay: Fungicidal activity against Penicillium digitatum infected Valenica oranges assessed as fruit weight loss at 200 mg/L treated for 1 min at 50 degC postharvest at 20 hr after fungal conidial inoculation measured after 14 days of storage at 17 degC (water Rvb = 6.18%); format: functional
Penicillium digitatum [11] = assay: Fungicidal activity against Penicillium digitatum infected Valenica oranges assessed as fruit weight loss at 600 mg/L treated for 1 min at 20 degC postharvest at 20 hr after fungal conidial inoculation measured after 21 days of storage at 17 degC in presence of 1% SBC (water Rvb = 11.20%); format: functional
Fruit [12] = assay: Drug residues in Citrus sinensis cvs. Valencia late (Valencia oranges) at 600 mg/L treated for 1 min at 20 degC postharvest measured after 20 days of storage at 17 degC by GC analysis; format: ADME; in short: as §1
Penicillium digitatum [13] = assay: Fungicidal activity against Penicillium digitatum infected Valenica oranges assessed as fruit weight loss at 400 mg/L treated for 1 min at 40 degC postharvest at 20 hr after fungal conidial inoculation measured after 14 days of storage at 17 degC in presence of 2% SBC (water Rvb = 9.20%); format: functional
Penicillium digitatum [14] = assay: Fungicidal activity against TBZ-resistant Penicillium digitatum infected Nova mandarins assessed as postharvest green mold incidence at 400 mg/L treated for 1 min at 40 degC at 20 hr after fungal conidial inoculation measured after 5 days of storage at 20 degC (water Rvb = 96.7%); format: functional
Fruit [15] = assay: Drug residues in Citrus sinensis cvs. Valencia late (Valencia oranges) at 600 mg/L treated for 1 min at 20 degC postharvest measured after 20 days of storage at 17 degC in presence of 2% SBC by GC analysis; format: ADME; in short: as §1
Fruit [16] = assay: Drug residues in Citrus sinensis cvs. Valencia late (Valencia oranges) at 400 mg/L treated for 1 min at 40 degC postharvest measured after 20 days of storage at 17 degC by GC analysis; format: ADME; in short: as §1
Fruit [17] = assay: Drug residues in Citrus sinensis cvs. Valencia late (Valencia oranges) at 600 mg/L treated for 1 min at 20 degC postharvest measured immediately post-drug treatment in presence of 1% SBC by GC analysis; format: ADME; in short: as §1
Penicillium digitatum [18] = assay: Fungicidal activity against Penicillium digitatum infected Valenica oranges assessed as fruit weight loss at 600 mg/L treated for 1 min at 20 degC postharvest at 20 hr after fungal conidial inoculation measured after 7 days of storage at 17 degC (water Rvb = 3.13%); format: functional

With `c1ccc2[nH]c(-c3cscn3)nc2c1` [THIABENDAZOLE] the Drug uptake (Fruit [1]) was 1.6 mg/kg, the Drug uptake (Fruit [2]) was 1.59 mg/kg and the Drug uptake (Fruit surface) was 0.68 mg/kg. It also gave an Activity (Penicillium digitatum [3]) of 0%, an Activity (Penicillium digitatum [4]) of 4.33% and an Activity (Penicillium digitatum [5]) of 6.33%. The Drug uptake (Cuticular wax) was 0.54 mg/kg, the Drug uptake (Fruit [6]) was 0.75 mg/kg and the Activity (Penicillium digitatum [7]) was 98.3%. The Activity (Penicillium digitatum [8]) was 3.3%, the Activity (Penicillium digitatum [9]) was 12.23% and the Activity (Penicillium digitatum [10]) was 5.8%. It also gave an Activity (Penicillium digitatum [11]) of 12.35%, a Drug uptake (Fruit [12]) of 1.54 mg/kg and an Activity (Penicillium digitatum [13]) of 9.45%. The Activity (Penicillium digitatum [14]) was 88.3%, the Drug uptake (Fruit [15]) was 1.38 mg/kg and the Drug uptake (Fruit [16]) was 0.87 mg/kg. It also gave a Drug uptake (Fruit [17]) of 1.31 mg/kg and an Activity (Penicillium digitatum [18]) of 3.59%.
